Results published in ChEMBL document CHEMBL4689842, “EUbOPEN Chemogenomics Library wave 1” (2021).

System: HEK-293T
Assay: Multiplex assay against HEK293T;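 on Population Tubulin-Different-Phenotype (%): share of the cells with healthy nuclei that show this phenotype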
Assay type: toxicity, cell-based
Conditions: human
Method in brief: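 Per cents of healthy-nucleus cells form the tubulin, mitochondrial-mass and membrane-permeability phenotype values. Live cells were stained at seeding with Hoechst33342, BioTracker Green Microtubule Cytoskeleton Dye, MitoTracker Red and Annexin V Alexa Fluor 680. After compound addition they were imaged on a CQ1 microscope at 37°C and 5% CO2, and CellPathfinder machine-learning gating split them into Hoechst high-intensity objects or normal cells, normal cells into healthy, pyknosed or fragmented nuclei, and pyknosed cells into mitotic or apoptotic.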

[1] = 12 h, 1 µM, compound concentration 1 uM, replicate 1
[2] = 12 h, 1 µM, compound concentration 1 uM, replicate 2
[3] = 12 h, 10 µM, compound concentration 10 uM, replicate 1
[4] = 12 h, 10 µM, compound concentration 10 uM, replicate 2
[5] = 24 h, 1 µM, compound concentration 1 uM, replicate 1
[6] = 24 h, 1 µM, compound concentration 1 uM, replicate 2
[7] = 24 h, 10 µM, compound concentration 10 uM, replicate 1
[8] = 24 h, 10 µM, compound concentration 10 uM, replicate 2
[9] = 48 h, 1 µM, compound concentration 1 uM, replicate 1
[10] = 48 h, 1 µM, compound concentration 1 uM, replicate 2
[11] = 48 h, 10 µM, compound concentration 10 uM, replicate 1
[12] = 48 h, 10 µM, compound concentration 10 uM, replicate 2

Compound: OC1(c2ccc(Cl)cc2)CCN(Cc2c[nH]c3ccccc23)CC1
- Population Apoptotic (%) [1]: 51%
- Population Fragmented Nuclei (%) [1]: 20%
- Population Healthy Nuclei (%) [1]: 14%
- Population Hoechst High Intensity Objects (%) [1]: 15%
- Population Membrane Permeable-Phenotype (%) [1]: 4%
- Population Mitochondria Different-Phenotype (%) [1]: 63%
- Population Mitotic Cells (%) [1]: 48%
- Population Normal (%) [1]: 84%
- Population Pyknosed Nuclei (%) [1]: 65%
- Population Tubulin-Different-Phenotype (%) [1]: 45%
- Total Cell Count [1]: 177
- Population Apoptotic (%) [2]: 18%
- Population Fragmented Nuclei (%) [2]: 6%
- Population Healthy Nuclei (%) [2]: 29%
- Population Hoechst High Intensity Objects (%) [2]: 6%
- Population Membrane Permeable-Phenotype (%) [2]: 7%
- Population Mitochondria Different-Phenotype (%) [2]: 34%
- Population Mitotic Cells (%) [2]: 81%
- Population Normal (%) [2]: 93%
- Population Pyknosed Nuclei (%) [2]: 63%
- Population Tubulin-Different-Phenotype (%) [2]: 42%
- Total Cell Count [2]: 136
- Population Apoptotic (%) [3]: 70%
- Population Fragmented Nuclei (%) [3]: 11%
- Population Healthy Nuclei (%) [3]: 11%
- Population Hoechst High Intensity Objects (%) [3]: 15%
- Population Membrane Permeable-Phenotype (%) [3]: 7%
- Population Mitochondria Different-Phenotype (%) [3]: 100%
- Population Mitotic Cells (%) [3]: 29%
- Population Normal (%) [3]: 84%
- Population Pyknosed Nuclei (%) [3]: 77%
- Population Tubulin-Different-Phenotype (%) [3]: 92%
- Total Cell Count [3]: 275
- Population Apoptotic (%) [4]: 63%
- Population Fragmented Nuclei (%) [4]: 5%
- Population Healthy Nuclei (%) [4]: 14%
- Population Hoechst High Intensity Objects (%) [4]: 9%
- Population Membrane Permeable-Phenotype (%) [4]: 17%
- Population Mitochondria Different-Phenotype (%) [4]: 89%
- Population Mitotic Cells (%) [4]: 36%
- Population Normal (%) [4]: 90%
- Population Pyknosed Nuclei (%) [4]: 80%
- Population Tubulin-Different-Phenotype (%) [4]: 86%
- Total Cell Count [4]: 223
- Population Apoptotic (%) [5]: 50%
- Population Fragmented Nuclei (%) [5]: 22%
- Population Healthy Nuclei (%) [5]: 30%
- Population Hoechst High Intensity Objects (%) [5]: 16%
- Population Membrane Permeable-Phenotype (%) [5]: 3%
- Population Mitochondria Different-Phenotype (%) [5]: 70%
- Population Mitotic Cells (%) [5]: 49%
- Population Normal (%) [5]: 83%
- Population Pyknosed Nuclei (%) [5]: 46%
- Population Tubulin-Different-Phenotype (%) [5]: 42%
- Total Cell Count [5]: 210
- Population Apoptotic (%) [6]: 27%
- Population Fragmented Nuclei (%) [6]: 6%
- Population Healthy Nuclei (%) [6]: 52%
- Population Hoechst High Intensity Objects (%) [6]: 5%
- Population Membrane Permeable-Phenotype (%) [6]: 8%
- Population Mitochondria Different-Phenotype (%) [6]: 30%
- Population Mitotic Cells (%) [6]: 72%
- Population Normal (%) [6]: 94%
- Population Pyknosed Nuclei (%) [6]: 40%
- Population Tubulin-Different-Phenotype (%) [6]: 50%
- Total Cell Count [6]: 171
- Population Apoptotic (%) [7]: 76%
- Population Fragmented Nuclei (%) [7]: 14%
- Population Healthy Nuclei (%) [7]: 3%
- Population Hoechst High Intensity Objects (%) [7]: 16%
- Population Membrane Permeable-Phenotype (%) [7]: 0%
- Population Mitochondria Different-Phenotype (%) [7]: 100%
- Population Mitotic Cells (%) [7]: 23%
- Population Normal (%) [7]: 83%
- Population Pyknosed Nuclei (%) [7]: 81%
- Population Tubulin-Different-Phenotype (%) [7]: 100%
- Total Cell Count [7]: 282
- Population Apoptotic (%) [8]: 89%
- Population Fragmented Nuclei (%) [8]: 5%
- Population Healthy Nuclei (%) [8]: 8%
- Population Hoechst High Intensity Objects (%) [8]: 8%
- Population Membrane Permeable-Phenotype (%) [8]: 15%
- Population Mitochondria Different-Phenotype (%) [8]: 73%
- Population Mitotic Cells (%) [8]: 10%
- Population Normal (%) [8]: 91%
- Population Pyknosed Nuclei (%) [8]: 85%
- Population Tubulin-Different-Phenotype (%) [8]: 84%
- Total Cell Count [8]: 238
- Population Apoptotic (%) [9]: 58%
- Population Fragmented Nuclei (%) [9]: 19%
- Population Healthy Nuclei (%) [9]: 53%
- Population Hoechst High Intensity Objects (%) [9]: 13%
- Population Mitochondria Different-Phenotype (%) [9]: 41%
- Population Mitotic Cells (%) [9]: 41%
- Population Normal (%) [9]: 86%
- Population Pyknosed Nuclei (%) [9]: 26%
- Population Tubulin-Different-Phenotype (%) [9]: 31%
- Total Cell Count [9]: 247
- Population Apoptotic (%) [10]: 7%
- Population Fragmented Nuclei (%) [10]: 7%
- Population Healthy Nuclei (%) [10]: 70%
- Population Hoechst High Intensity Objects (%) [10]: 2%
- Population Membrane Permeable-Phenotype (%) [10]: 6%
- Population Mitochondria Different-Phenotype (%) [10]: 15%
- Population Mitotic Cells (%) [10]: 92%
- Population Normal (%) [10]: 97%
- Population Pyknosed Nuclei (%) [10]: 22%
- Population Tubulin-Different-Phenotype (%) [10]: 39%
- Total Cell Count [10]: 264
- Population Apoptotic (%) [11]: 71%
- Population Fragmented Nuclei (%) [11]: 22%
- Population Healthy Nuclei (%) [11]: 0%
- Population Hoechst High Intensity Objects (%) [11]: 18%
- Population Membrane Permeable-Phenotype (%) [11]: 0%
- Population Mitochondria Different-Phenotype (%) [11]: 100%
- Population Mitotic Cells (%) [11]: 28%
- Population Normal (%) [11]: 81%
- Population Pyknosed Nuclei (%) [11]: 77%
- Population Tubulin-Different-Phenotype (%) [11]: 100%
- Total Cell Count [11]: 295
- Population Apoptotic (%) [12]: 89%
- Population Fragmented Nuclei (%) [12]: 19%
- Population Healthy Nuclei (%) [12]: 19%
- Population Hoechst High Intensity Objects (%) [12]: 4%
- Population Membrane Permeable-Phenotype (%) [12]: 4%
- Population Mitochondria Different-Phenotype (%) [12]: 71%
- Population Mitotic Cells (%) [12]: 10%
- Population Normal (%) [12]: 95%
- Population Pyknosed Nuclei (%) [12]: 60%
- Population Tubulin-Different-Phenotype (%) [12]: 95%
- Total Cell Count [12]: 224
